Source: ChEMBL document CHEMBL3396991 (Eur J Med Chem, 2015)

What was measured:
[1] = target: Kappa-type opioid receptor (Rattus norvegicus, UniProt P34975); assay: Displacement of [3H]U69593 from rat recombinant kappa opioid receptor expressed in CHO cells after 60 mins; assay type: cell-based
Homo sapiens [2] = species on record: Homo sapiens; assay: Selectivity ratio of Ki for delta opioid receptor (unknown origin) to Ki for kappa opioid receptor (unknown origin)
Outline: (§1)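 Ratio of two Ki values from radioligand displacement. KOR: rat recombinant receptor in CHO cells, [³H]U69593 (1 nM), 60 min. DOR: human recombinant receptor, [³H]DADLE (0.5 nM), 120 min. Both in 50 mM Tris pH 7.4 at room temperature with eight test concentrations. Ki is the mean ± SD of at least three independent experiments.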

Homo sapiens [3] = species on record: Homo sapiens; assay: Selectivity ratio of Ki for mu opioid receptor (unknown origin) to Ki for kappa opioid receptor (unknown origin)
Outline: as §1, with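 “MOR:” for “DOR:”, “receptor in HEK cells, [³H]diprenorphine (0.4” for “receptor, [³H]DADLE (0.5”, “three” for “three independent”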

[4] = target: Kappa-type opioid receptor (Homo sapiens, UniProt P41145); assay: Antagonist activity at kappa opioid receptor (unknown origin)
Chain of Kappa-type opioid receptor (Homo sapiens, UniProt P41145) (P41145 whole entry): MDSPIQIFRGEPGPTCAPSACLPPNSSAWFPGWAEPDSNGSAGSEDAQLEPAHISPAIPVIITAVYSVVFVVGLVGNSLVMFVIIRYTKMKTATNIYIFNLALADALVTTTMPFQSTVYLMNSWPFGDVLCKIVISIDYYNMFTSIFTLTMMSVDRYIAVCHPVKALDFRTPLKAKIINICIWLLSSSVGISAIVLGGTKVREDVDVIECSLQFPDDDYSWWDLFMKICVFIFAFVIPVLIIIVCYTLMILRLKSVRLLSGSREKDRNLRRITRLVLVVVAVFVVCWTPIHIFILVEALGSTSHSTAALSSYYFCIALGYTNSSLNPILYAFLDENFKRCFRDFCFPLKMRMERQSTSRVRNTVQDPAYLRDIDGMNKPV

[5] = Selectivity ratio of Ki for human recombinant delta opioid receptor to Ki for rat recombinant kappa opioid receptor
Outline: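 Ratio of DOR Ki to KOR Ki. […] Both assays in 50 mM Tris pH 7.4 at room temperature, eight concentrations.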

Mu-type opioid receptor = Mu-type opioid receptor (Homo sapiens, UniProt P35372); assay: Displacement of [3H]diprenorphine from human recombinant mu opioid receptor expressed in HEK cells after 60 mins; assay type: cell-based, HEK293
Chain of Mu-type opioid receptor (P35372 whole entry): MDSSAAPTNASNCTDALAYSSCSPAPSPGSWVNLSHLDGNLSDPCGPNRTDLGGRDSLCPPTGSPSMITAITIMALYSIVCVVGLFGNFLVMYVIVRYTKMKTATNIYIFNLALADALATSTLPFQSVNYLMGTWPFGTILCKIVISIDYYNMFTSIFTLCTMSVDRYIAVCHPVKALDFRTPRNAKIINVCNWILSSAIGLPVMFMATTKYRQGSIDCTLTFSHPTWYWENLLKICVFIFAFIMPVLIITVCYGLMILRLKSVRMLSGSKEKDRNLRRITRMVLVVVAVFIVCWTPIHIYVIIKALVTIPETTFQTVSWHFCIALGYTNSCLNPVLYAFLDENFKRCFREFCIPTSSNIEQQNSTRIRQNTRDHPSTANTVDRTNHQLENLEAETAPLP

[6] = Selectivity ratio of Ki for human recombinant mu opioid receptor to Ki for rat recombinant kappa opioid receptor
[7] = target: Delta-type opioid receptor (Homo sapiens, UniProt P41143); assay: Displacement of [3H]DADLE from human recombinant delta opioid receptor expressed in HEK cells after 60 mins; assay type: cell-based, HEK293
Chain of Delta-type opioid receptor (P41143 whole entry): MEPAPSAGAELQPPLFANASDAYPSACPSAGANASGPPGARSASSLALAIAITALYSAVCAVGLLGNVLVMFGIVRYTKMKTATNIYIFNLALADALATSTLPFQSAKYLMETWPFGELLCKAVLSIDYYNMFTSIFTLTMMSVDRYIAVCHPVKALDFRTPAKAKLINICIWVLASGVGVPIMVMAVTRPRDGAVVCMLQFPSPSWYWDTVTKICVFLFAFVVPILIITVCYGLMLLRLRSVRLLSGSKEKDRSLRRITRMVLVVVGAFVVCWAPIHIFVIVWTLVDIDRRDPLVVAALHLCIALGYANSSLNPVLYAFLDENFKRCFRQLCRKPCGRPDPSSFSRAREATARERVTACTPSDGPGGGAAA

Chain of Kappa-type opioid receptor (Rattus norvegicus, UniProt P34975) (P34975 whole entry): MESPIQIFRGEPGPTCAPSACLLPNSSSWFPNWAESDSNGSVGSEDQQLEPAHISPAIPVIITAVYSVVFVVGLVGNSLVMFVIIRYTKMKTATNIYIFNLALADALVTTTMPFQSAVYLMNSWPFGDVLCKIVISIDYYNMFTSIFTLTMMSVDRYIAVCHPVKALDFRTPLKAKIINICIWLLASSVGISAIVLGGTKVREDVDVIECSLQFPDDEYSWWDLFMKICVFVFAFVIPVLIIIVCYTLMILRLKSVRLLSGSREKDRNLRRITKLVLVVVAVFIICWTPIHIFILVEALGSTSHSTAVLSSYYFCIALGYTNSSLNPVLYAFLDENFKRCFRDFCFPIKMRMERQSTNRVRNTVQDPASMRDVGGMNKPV

CC(C)[C@@H](CN1CC[C@@](C)(c2cccc(O)c2)[C@@H](C)C1)NC(=O)[C@H]1Cc2ccc(O)cc2CN1 [JDTIC]
Ki [1]: 0.32 nM

Cc1cc(C)cc([C@@H]2CCCN2Cc2ccc(Oc3ccc(C(N)=O)cc3F)cc2)c1 [ATICAPRANT]
Ratio Ki (Homo sapiens [2]): 194
Ratio Ki (Homo sapiens [3]): 30
Ki [4]: 0.8 nM

CC(C)[C@@H](CN1CC[C@@](C)(c2cccc(O)c2)[C@@H](C)C1)NC(=O)[C@H]1Cc2ccc(O)cc2CN1CCCF
Ratio Ki [5]: 159
Ki (Mu-type opioid receptor): 19.6 nM
Ratio Ki [6]: 12.2
Ki [7]: 254 nM
Ki [1]: 1.62 nM

CC(C)[C@@H](CN1CC[C@@](C)(c2cccc(O)c2)[C@@H](C)C1)NC(=O)[C@H]1Cc2ccc(OCCF)cc2CN1
Ratio Ki [5]: 3.4
Ki (Mu-type opioid receptor): 63.1 nM
Ratio Ki [6]: 2.6
Ki [7]: 81.3 nM
Ki [1]: 24 nM

CC(C)[C@@H](CN1CC[C@@](C)(c2cccc(O)c2)[C@@H](C)C1)NC(=O)[C@H]1Cc2ccc(O)cc2CN1CCF
Ratio Ki [5]: 13.2
Ki (Mu-type opioid receptor): 13.2 nM
Ratio Ki [6]: 2.4
Ki [7]: 72.8 nM
Ki [1]: 5.51 nM

CC(C)[C@@H](CN1CC[C@@](C)(c2cccc(O)c2)[C@@H](C)C1)NC(=O)[C@H]1Cc2ccc(OCCCF)cc2CN1
Ratio Ki [5]: 8.9
Ki (Mu-type opioid receptor): 57.5 nM
Ratio Ki [6]: 7
Ki [7]: 72.9 nM
Ki [1]: 8.19 nM
